From publication PMC5991896 (Biochimie Open, 2017)

target: T1, fucolectin-related protein (FRP) (Streptococcus pneumoniae, UniProt A0A0H2US34); experiment: enzyme-linked lectinosorbent inhibition assay; assay type: binding; details: TBS-T pH 7.35, 20 °C; no metal needed; ratio from amounts giving 50% inhibition
T1 sequence (A0A0H2US34 1-1038): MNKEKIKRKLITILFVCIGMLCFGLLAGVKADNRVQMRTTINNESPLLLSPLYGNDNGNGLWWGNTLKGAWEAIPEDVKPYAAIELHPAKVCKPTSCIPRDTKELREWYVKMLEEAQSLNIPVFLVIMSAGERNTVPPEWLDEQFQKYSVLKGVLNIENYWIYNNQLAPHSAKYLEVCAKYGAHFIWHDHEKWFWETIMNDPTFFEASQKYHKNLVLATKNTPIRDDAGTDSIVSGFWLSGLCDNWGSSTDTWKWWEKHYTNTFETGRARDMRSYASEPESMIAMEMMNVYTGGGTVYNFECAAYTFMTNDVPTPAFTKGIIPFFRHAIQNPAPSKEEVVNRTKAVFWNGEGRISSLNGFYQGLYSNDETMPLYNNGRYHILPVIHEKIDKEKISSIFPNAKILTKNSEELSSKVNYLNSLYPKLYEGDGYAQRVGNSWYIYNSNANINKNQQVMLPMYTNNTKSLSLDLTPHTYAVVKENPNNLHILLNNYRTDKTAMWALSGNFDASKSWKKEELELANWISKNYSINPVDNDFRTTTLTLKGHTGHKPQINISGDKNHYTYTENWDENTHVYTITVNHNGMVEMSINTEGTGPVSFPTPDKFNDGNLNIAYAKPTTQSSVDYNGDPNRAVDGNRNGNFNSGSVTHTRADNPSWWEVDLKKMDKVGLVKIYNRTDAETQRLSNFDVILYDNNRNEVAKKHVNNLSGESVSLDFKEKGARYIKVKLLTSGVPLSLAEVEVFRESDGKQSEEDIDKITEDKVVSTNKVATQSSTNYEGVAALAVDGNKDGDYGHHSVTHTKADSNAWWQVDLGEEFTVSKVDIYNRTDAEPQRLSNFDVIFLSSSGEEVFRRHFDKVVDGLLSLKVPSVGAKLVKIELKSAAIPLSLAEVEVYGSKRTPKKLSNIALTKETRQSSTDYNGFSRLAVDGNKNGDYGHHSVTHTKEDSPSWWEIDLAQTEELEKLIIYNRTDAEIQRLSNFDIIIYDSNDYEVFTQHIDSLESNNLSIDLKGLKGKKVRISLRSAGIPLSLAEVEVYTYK
Summary of the method: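 Recombinant SP2159 FRP expressed in E. coli and biotinylated. Wells coated at 4 °C with 10 μg human ovarian cyst phenol-insoluble glycoprotein bearing H Fucα1→2Gal and Fucα1→3/4GlcNAc glycotopes. Twofold serially diluted saccharide was mixed with an equal volume of fixed FRP for 1 h at 20 °C. TBS-T served as diluent and wash. The nmole/well giving 50% inhibition versus no inhibitor was read from the inhibition curve.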

Compound | Molar Relative Potency / LFuc as 1.0
C[C@@H]1O[C@@H](Oc2ccc([N+](=O)[O-])cc2)[C@@H](O)[C@H](O)[C@@H]1O [compound 2, p-Nitrophenyl-α-LFuc] | 34.5 relative to LFuc = 1.0
C[C@@H]1O[C@H](Oc2ccc([N+](=O)[O-])cc2)[C@@H](O)[C@H](O)[C@@H]1O [compound 1, p-Nitrophenyl-β-LFuc] | 69.1 relative to LFuc = 1.0
C[C@@H]1O[C@@H](O[C@H]2[C@H](O[C@H]3[C@H](O[C@@H]4O[C@@H](C)[C@@H](O)[C@@H](O)[C@@H]4O)[C@@H](O)C(O)O[C@@H]3CO)O[C@H](CO)[C@H](O)[C@@H]2O)[C@@H](O)[C@H](O)[C@@H]1O (stereo partly drawn) [compound 4, LFucα1→2Galβ1→4[LFucα1→3]Glc] | 5.7 relative to LFuc = 1.0
CO[C@H]1O[C@@H](C)[C@@H](O)[C@@H](O)[C@@H]1O [compound 3, Methyl-β-LFuc] | 21.9 relative to LFuc = 1.0

The remaining lines, values ahead:

Molar Relative Potency / LFuc as 1.0 | Compound
4.4 relative to LFuc = 1.0 | OC[C@@H]1OC(O)[C@@H](O)[C@H](O)[C@@H]1O (stereo partly drawn) [compound 6, LGal]
4.4 relative to LFuc = 1.0 | CO[C@@H]1O[C@@H](C)[C@@H](O)[C@@H](O)[C@@H]1O [compound 5, Methyl-α-LFuc]
1.8 relative to LFuc = 1.0 | CC(=O)N[C@H]1[C@H](O[C@H]2[C@@H](O)[C@@H](CO)O[C@@H](O[C@H]3[C@H](O)[C@@H](O)C(O)O[C@@H]3CO)[C@@H]2O)O[C@H](CO)[C@@H](O[C@@H]2O[C@@H](C)[C@@H](O)[C@@H](O)[C@@H]2O)[C@@H]1O[C@@H]1O[C@H](CO)[C@H](O)[C@H](O)[C@H]1O[C@@H]1O[C@@H](C)[C@@H](O)[C@@H](O)[C@@H]1O (stereo partly drawn) [compound 7, LFucα1→2Galβ1→3[LFucα1→4]GlcNAcβ1→3Gal β1→4Glc]
0.7 relative to LFuc = 1.0 | C[C@@H]1O[C@@H](O[C@H]2C(O)O[C@H](CO)[C@H](O)[C@@H]2O)[C@@H](O)[C@H](O)[C@@H]1O (stereo partly drawn) [compound 9, LFucα1→2Gal]
0.09 relative to LFuc = 1.0 | OC1OC[C@@H](O)[C@@H](O)[C@@H]1O (stereo partly drawn) [compound 10, DAra]
